In ChEMBL document CHEMBL2157880, “Synthesis, antimycobacterial and antibacterial activity of ciprofloxacin derivatives containing a N-substituted benzyl moiety” (2012):
Converted amounts (≈) assume the structure as drawn.

Key:
Type in all cases: functional
[1] = system: Mycobacterium tuberculosis; experiment: Antimycobacterial activity against Mycobacterium tuberculosis H37Rv ATCC 27294 by microplate alamar blue assay
Method in brief: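 Microplate Alamar Blue fluorescence assay on strain H37Rv ATCC 27294. MIC was the lowest concentration cutting fluorescence by ≥90% against the mean of replicate bacterium-only controls.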

Staphylococcus aureus [2] = experiment: Antibacterial activity against Staphylococcus aureus ATCC 2592 after 18 to 24 hrs by NCCLS method
Method in brief: (§1)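 Standard NCCLS (M100-S11) MIC testing against Gram-positive and Gram-negative strains. Plates were incubated at 35 °C for 18–24 h. The MIC was read as the lowest concentration giving complete inhibition of visible bacterial growth.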

Staphylococcus aureus [3] = experiment: Antibacterial activity against methicillin-sensitive Staphylococcus aureus 10-11 after 18 to 24 hrs by NCCLS method; method in brief: as §1
Staphylococcus aureus [4] = experiment: Antibacterial activity against methicillin-sensitive Staphylococcus aureus 10-13 after 18 to 24 hrs by NCCLS method; method in brief: as §1
Staphylococcus aureus [5] = experiment: Antibacterial activity against methicillin-sensitive Staphylococcus aureus 10-14 after 18 to 24 hrs by NCCLS method; method in brief: as §1
Staphylococcus aureus [6] = experiment: Antibacterial activity against methicillin-resistant Staphylococcus aureus 10-11 after 18 to 24 hrs by NCCLS method
Method in brief: (§2)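 Incubated at 35 °C for 18–24 h under NCCLS (M100-S11) standards. MIC was read as the lowest concentration giving complete inhibition of visible bacterial growth.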

Staphylococcus aureus [7] = experiment: Antibacterial activity against methicillin-resistant Staphylococcus aureus 10-13 after 18 to 24 hrs by NCCLS method; method in brief: as §2
Staphylococcus aureus [8] = experiment: Antibacterial activity against methicillin-resistant Staphylococcus aureus 10-15 after 18 to 24 hrs by NCCLS method; method in brief: as §2
[9] = system: Staphylococcus epidermidis; experiment: Antibacterial activity against methicillin-sensitive Staphylococcus epidermidis 10-11 after 18 to 24 hrs by NCCLS method; method in brief: as §1
[10] = system: Staphylococcus epidermidis; experiment: Antibacterial activity against methicillin-sensitive Staphylococcus epidermidis 10-15 after 18 to 24 hrs by NCCLS method; method in brief: as §2
[11] = system: Staphylococcus epidermidis; experiment: Antibacterial activity against methicillin-resistant Staphylococcus epidermidis 10-10 after 18 to 24 hrs by NCCLS method; method in brief: as §2
[12] = system: Staphylococcus epidermidis; experiment: Antibacterial activity against methicillin-resistant Staphylococcus epidermidis 10-13 after 18 to 24 hrs by NCCLS method; method in brief: as §2
Enterococcus faecalis [13] = experiment: Antibacterial activity against Enterococcus faecalis 10-5 after 18 to 24 hrs by NCCLS method; method in brief: as §1
Enterococcus faecalis [14] = experiment: Antibacterial activity against Enterococcus faecalis 10-6 after 18 to 24 hrs by NCCLS method; method in brief: as §1
Enterococcus faecalis [15] = experiment: Antibacterial activity against Enterococcus faecalis 10-7 after 18 to 24 hrs by NCCLS method; method in brief: as §1
Enterococcus faecium [16] = experiment: Antibacterial activity against Enterococcus faecium 10-6 after 18 to 24 hrs by NCCLS method; method in brief: as §1
Enterococcus faecium [17] = experiment: Antibacterial activity against Enterococcus faecium 10-9 after 18 to 24 hrs by NCCLS method; method in brief: as §1
Streptococcus pneumoniae [18] = experiment: Antibacterial activity against Streptococcus pneumoniae 10-1 after 18 to 24 hrs by NCCLS method; method in brief: as §1
Streptococcus pneumoniae [19] = experiment: Antibacterial activity against Streptococcus pneumoniae 10-6 after 18 to 24 hrs by NCCLS method; method in brief: as §1
Escherichia coli [20] = experiment: Antibacterial activity against Escherichia coli ATCC 25922 after 18 to 24 hrs by NCCLS method; method in brief: as §1
Escherichia coli [21] = experiment: Antibacterial activity against Escherichia coli 10-1 after 18 to 24 hrs by NCCLS method; method in brief: as §1
Escherichia coli [22] = experiment: Antibacterial activity against Escherichia coli 10-2 after 18 to 24 hrs by NCCLS method; method in brief: as §1
Escherichia coli [23] = experiment: Antibacterial activity against Escherichia coli 10-3 after 18 to 24 hrs by NCCLS method; method in brief: as §1
Escherichia coli [24] = experiment: Antibacterial activity against extended spectrum beta-lactamases producing Escherichia coli 10-2 after 18 to 24 hrs by NCCLS method; method in brief: as §1
Escherichia coli [25] = experiment: Antibacterial activity against extended spectrum beta-lactamases producing Escherichia coli 10-3 after 18 to 24 hrs by NCCLS method; method in brief: as §1
Escherichia coli [26] = experiment: Antibacterial activity against extended spectrum beta-lactamases producing Escherichia coli 10-4 after 18 to 24 hrs by NCCLS method; method in brief: as §1
Klebsiella pneumoniae [27] = experiment: Antibacterial activity against Klebsiella pneumoniae 10-2 after 18 to 24 hrs by NCCLS method; method in brief: as §1
Klebsiella pneumoniae [28] = experiment: Antibacterial activity against Klebsiella pneumoniae 10-3 after 18 to 24 hrs by NCCLS method; method in brief: as §1
Klebsiella pneumoniae [29] = experiment: Antibacterial activity against Klebsiella pneumoniae 10-4 after 18 to 24 hrs by NCCLS method; method in brief: as §1
Klebsiella pneumoniae [30] = experiment: Antibacterial activity against extended spectrum beta-lactamases producing Klebsiella pneumoniae 10-1 after 18 to 24 hrs by NCCLS method; method in brief: as §1
Klebsiella pneumoniae [31] = experiment: Antibacterial activity against extended spectrum beta-lactamases producing Klebsiella pneumoniae 10-2 after 18 to 24 hrs by NCCLS method; method in brief: as §1
Klebsiella pneumoniae [32] = experiment: Antibacterial activity against extended spectrum beta-lactamases producing Klebsiella pneumoniae 10-3 after 18 to 24 hrs by NCCLS method; method in brief: as §1
Pseudomonas aeruginosa [33] = experiment: Antibacterial activity against Pseudomonas aeruginosa 10-5 after 18 to 24 hrs by NCCLS method; method in brief: as §1
Pseudomonas aeruginosa [34] = experiment: Antibacterial activity against Pseudomonas aeruginosa 10-9 after 18 to 24 hrs by NCCLS method; method in brief: as §1
Pseudomonas aeruginosa [35] = experiment: Antibacterial activity against Pseudomonas aeruginosa 10-12 after 18 to 24 hrs by NCCLS method; method in brief: as §1
Pseudomonas aeruginosa [36] = experiment: Antibacterial activity against Pseudomonas aeruginosa 10-15 after 18 to 24 hrs by NCCLS method; method in brief: as §1
Pseudomonas aeruginosa [37] = experiment: Antibacterial activity against Pseudomonas aeruginosa 10-18 after 18 to 24 hrs by NCCLS method; method in brief: as §1
Pseudomonas aeruginosa [38] = experiment: Antibacterial activity against Pseudomonas aeruginosa 10-20 after 18 to 24 hrs by NCCLS method; method in brief: as §1

Structure (SMILES) | MIC [1] [µg/mL] | MIC (Staphylococcus aureus [2]) [µg/mL] | MIC (Staphylococcus aureus [3]) [µg/mL] | MIC (Staphylococcus aureus [4]) [µg/mL] | MIC (Staphylococcus aureus [5]) [µg/mL] | MIC (Staphylococcus aureus [6]) [µg/mL] | MIC (Staphylococcus aureus [7]) [µg/mL] | MIC (Staphylococcus aureus [8]) [µg/mL] | MIC [9] [µg/mL] | MIC [10] [µg/mL] | MIC [11] [µg/mL] | MIC [12] [µg/mL] | MIC (Enterococcus faecalis [13]) [µg/mL] | MIC (Enterococcus faecalis [14]) [µg/mL] | MIC (Enterococcus faecalis [15]) [µg/mL] | MIC (Enterococcus faecium [16]) [µg/mL] | MIC (Enterococcus faecium [17]) [µg/mL] | MIC (Streptococcus pneumoniae [18]) [µg/mL] | MIC (Streptococcus pneumoniae [19]) [µg/mL] | MIC (Escherichia coli [20]) [µg/mL] | also measured
COc1ccc(CN2CCN(c3cc4c(cc3F)c(=O)c(C(=O)O)cn4C3CC3)CC2)c(Cl)c1OC | 2 (≈ 3.88 µM) | 0.06 (≈ 0.116 µM) | 0.5 (≈ 0.969 µM) | 0.5 (≈ 0.969 µM) | 0.5 (≈ 0.969 µM) | 64 (≈ 124 µM) | 128 (≈ 248 µM) | 64 (≈ 124 µM) | 1 (≈ 1.94 µM) | 32 (≈ 62 µM) | 32 (≈ 62 µM) | 32 (≈ 62 µM) | 8 (≈ 15.5 µM) | 64 (≈ 124 µM) | 32 (≈ 62 µM) | 4 (≈ 7.75 µM) | 32 (≈ 62 µM) | 2 (≈ 3.88 µM) | 64 (≈ 124 µM) | 1 (≈ 1.94 µM) | MIC (Escherichia coli [21]): > 128 µg/mL; MIC (Escherichia coli [22]): 32 µg/mL (≈ 62 µM); MIC (Escherichia coli [23]): > 128 µg/mL; MIC (Escherichia coli [24]): > 128 µg/mL; MIC (Escherichia coli [25]): > 128 µg/mL; MIC (Escherichia coli [26]): > 128 µg/mL; MIC (Klebsiella pneumoniae [27]): > 128 µg/mL; MIC (Klebsiella pneumoniae [28]): 32 µg/mL (≈ 62 µM); MIC (Klebsiella pneumoniae [29]): > 128 µg/mL; MIC (Klebsiella pneumoniae [30]): > 128 µg/mL; MIC (Klebsiella pneumoniae [31]): > 128 µg/mL; MIC (Klebsiella pneumoniae [32]): > 128 µg/mL; MIC (Pseudomonas aeruginosa [33]): 64 µg/mL (≈ 124 µM); MIC (Pseudomonas aeruginosa [34]): 128 µg/mL (≈ 248 µM); MIC (Pseudomonas aeruginosa [35]): 64 µg/mL (≈ 124 µM); MIC (Pseudomonas aeruginosa [36]): 64 µg/mL (≈ 124 µM); MIC (Pseudomonas aeruginosa [37]): 128 µg/mL (≈ 248 µM); MIC (Pseudomonas aeruginosa [38]): 64 µg/mL (≈ 124 µM)
COc1cc(CN2CCN(c3cc4c(cc3F)c(=O)c(C(=O)O)cn4C3CC3)CC2)cc(OC)c1OC | 32 (≈ 62.6 µM) | 0.25 (≈ 0.489 µM) | 0.25 (≈ 0.489 µM) | 0.5 (≈ 0.977 µM) | 0.25 (≈ 0.489 µM) | 64 (≈ 125 µM) | 128 (≈ 250 µM) | 32 (≈ 62.6 µM) | 0.5 (≈ 0.977 µM) | 32 (≈ 62.6 µM) | 32 (≈ 62.6 µM) | 32 (≈ 62.6 µM) | 8 (≈ 15.6 µM) | 64 (≈ 125 µM) | 64 (≈ 125 µM) | 4 (≈ 7.82 µM) | 32 (≈ 62.6 µM) | 4 (≈ 7.82 µM) | 64 (≈ 125 µM) | 1 (≈ 1.95 µM) | MIC (Escherichia coli [21]): > 128 µg/mL; MIC (Escherichia coli [22]): 32 µg/mL (≈ 62.6 µM); MIC (Escherichia coli [23]): > 128 µg/mL; MIC (Escherichia coli [24]): > 128 µg/mL; MIC (Escherichia coli [25]): > 128 µg/mL; MIC (Escherichia coli [26]): > 128 µg/mL; MIC (Klebsiella pneumoniae [27]): > 128 µg/mL; MIC (Klebsiella pneumoniae [28]): 32 µg/mL (≈ 62.6 µM); MIC (Klebsiella pneumoniae [29]): > 128 µg/mL; MIC (Klebsiella pneumoniae [30]): > 128 µg/mL; MIC (Klebsiella pneumoniae [31]): > 128 µg/mL; MIC (Klebsiella pneumoniae [32]): > 128 µg/mL; MIC (Pseudomonas aeruginosa [33]): 32 µg/mL (≈ 62.6 µM); MIC (Pseudomonas aeruginosa [34]): 32 µg/mL (≈ 62.6 µM); MIC (Pseudomonas aeruginosa [35]): 32 µg/mL (≈ 62.6 µM); MIC (Pseudomonas aeruginosa [36]): 64 µg/mL (≈ 125 µM); MIC (Pseudomonas aeruginosa [37]): 128 µg/mL (≈ 250 µM); MIC (Pseudomonas aeruginosa [38]): 64 µg/mL (≈ 125 µM)
